Experimental data from ChEMBL document CHEMBL4834414 (J Med Chem, 2021).
Activity calls are given as the source filed them. The calls are words filed in the database; no cut-off is given here.

Columns and labels:
[1] = target: T1, Microtubule-associated protein 1 light chain 3 alpha (Homo sapiens, UniProt Q9H492); experiment: Displacement of sGFP-p62-LIR peptide from human N-terminal SNAP-fused LC3A by time-resolved FRET assay
Summary of the method: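 HTRF displacement: 10 nM N-terminal SNAP-LC3A labeled with terbium cryptate (donor) and 1 μM p62-LIR-sGFP (acceptor), with compound at varying concentrations in 1% DMSO. Buffer 25 mM HEPES pH 7.5, 150 mM KF, 10% glycerol, 0.1% CHAPS, 5 mM DTT. Incubated 2 h at RT; excitation 340 nm, emission read at 520 and 620 nm. IC50 with SD; Ki calculated.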

[2] = target: T1, Microtubule-associated protein 1 light chain 3 alpha; experiment: Binding affinity to recombinant LC3A (unknown origin) assessed as shift of melting temperature by differential scanning fluorimetry
Summary of the method: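 LC3A at 30 μM in HTRF buffer with 0.1% CHAPS, 2.5× SYPRO orange, 300 μM inhibitor and 1% DMSO, with a no-protein background. Heated 25.0 to 79.8 °C at 1 °C/min; excitation 490 nm, emission 570 nm. Tm taken as the first-derivative maximum; ΔTm against DMSO control. Triplicates in three independent experiments.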

[3] = target: T1, Microtubule-associated protein 1 light chain 3 alpha; experiment: Binding affinity to human LC3A expressed in Escherichia coli BL21-(DE3) by isothermal titration calorimetry
Summary of the method: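 His-tagged LC3A from E. coli BL21(DE3), TEV-cleaved and purified by IMAC, reverse IMAC and SEC into HTRF buffer (25 mM HEPES pH 7.5, 150 mM KF, 10% glycerol, 5 mM DTT), plus 0.1% CHAPS and 1% DMSO. ITC at 25 °C, stirring 75 rpm: 80 μM protein; inhibitor at 500 μM or 1 mM. Injection settings optimized per compound; dilution heats checked by blank titrations.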

[4] = target: Microtubule-associated protein 1 light chain 3 beta (Homo sapiens, UniProt Q9GZQ8); experiment: Displacement of sGFP-p62-LIR peptide from human N-terminal SNAP-fused LC3B by time-resolved FRET assay
[5] = target: Gamma-aminobutyric acid receptor-associated protein-like 2 (Homo sapiens) (UniProt P60520); experiment: Binding affinity to human GABARAPL2 expressed in Escherichia coli T7 by single site binding model based isothermal titration calorimetry
Summary of the method: (§1)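 Human Atg8-family proteins (LC3A, LC3C, GABARAP, GABARAPL1, GABARAPL2) expressed with a modified Ub tag, equilibrated in 50 mM Na2HPO4, 100 mM NaCl, 5% DMSO, pH 7.0; ligand prepared in the same buffer. ITC at 25 °C: 0.4 mM ligand titrated into 0.020 mM protein in 21 injections. Kd from a nonlinear least-squares fit to a single-site binding model.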

[6] = target: Microtubule-associated protein 1 light chain 3 gamma (Homo sapiens) (UniProt Q9BXW4); experiment: Binding affinity to human LC3C expressed in Escherichia coli BL21-(DE3) by single site binding model based isothermal titration calorimetry; summary of the method: as §1
[7] = target: Gamma-aminobutyric acid receptor-associated protein (Homo sapiens) (UniProt O95166); experiment: Binding affinity to human GABARAP expressed in Escherichia coli T7 by single site binding model based isothermal titration calorimetry; summary of the method: as §1
[8] = target: T1, Microtubule-associated protein 1 light chain 3 alpha; experiment: Binding affinity to human LC3A expressed in Escherichia coli BL21-(DE3) by single site binding model based isothermal titration calorimetry; summary of the method: as §1
[9] = target: Gamma-aminobutyric acid receptor-associated protein-like 1 (Homo sapiens) (UniProt Q9H0R8); experiment: Binding affinity to human GABARAPL1 expressed in Escherichia coli T7 by single site binding model based isothermal titration calorimetry; summary of the method: as §1
Sequence of Gamma-aminobutyric acid receptor-associated protein-like 1 (Homo sapiens) (Q9H0R8 whole entry, looked up): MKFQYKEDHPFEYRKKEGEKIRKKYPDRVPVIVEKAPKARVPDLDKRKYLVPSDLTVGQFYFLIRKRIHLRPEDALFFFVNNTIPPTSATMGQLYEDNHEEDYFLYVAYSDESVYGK

Sequence of Gamma-aminobutyric acid receptor-associated protein-like 2 (Homo sapiens) (P60520 whole entry): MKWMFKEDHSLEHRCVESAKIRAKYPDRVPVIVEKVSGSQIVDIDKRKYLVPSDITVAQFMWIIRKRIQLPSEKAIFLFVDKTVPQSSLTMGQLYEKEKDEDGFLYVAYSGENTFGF
Sequence of Gamma-aminobutyric acid receptor-associated protein (Homo sapiens) (O95166 whole entry): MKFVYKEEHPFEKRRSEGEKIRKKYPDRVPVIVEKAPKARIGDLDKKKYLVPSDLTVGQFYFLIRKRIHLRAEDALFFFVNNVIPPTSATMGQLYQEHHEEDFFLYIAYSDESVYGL
Sequence of Microtubule-associated protein 1 light chain 3 gamma (Homo sapiens) (Q9BXW4 whole entry): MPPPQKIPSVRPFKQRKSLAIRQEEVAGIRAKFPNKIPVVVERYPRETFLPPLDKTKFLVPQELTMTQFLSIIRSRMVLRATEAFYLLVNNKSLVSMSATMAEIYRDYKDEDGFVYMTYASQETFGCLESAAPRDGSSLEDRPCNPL

`CC(C)CS(=O)(=O)Nc1cccc(C(=O)Nc2c(O)c3ccc(O)cc3oc2=O)c1` showed a Ki ([1]; read-out: Ki) of 53 µM.
For `CC(C)CCc1cc(C(=O)Nc2c(O)c3ccc(O)cc3oc2=O)ccc1O`, the ΔTm [2] was 0.8 °C, the Kd [3] was 27.5 µM and the IC50 ([1]; read-out: IC50) was 128 µM. It also gave a Ki ([1]; read-out: Ki) of 26.2 µM.
`CC(C)CCc1cccc(C(=O)Nc2c(O)c3ccc(NS(=O)(=O)CCc4ccccc4)cc3oc2=O)c1` showed an IC50 ([4]; read-out: IC50) of 66.3 µM, a Ki ([4]; read-out: Ki) of 7.4 µM and an IC50 ([1]; read-out: IC50) of 36.7 µM. The Ki ([1]; read-out: Ki) was 7.5 µM.
`CCCOc1cccc(C(=O)Nc2c(O)c3ccc(O)cc3oc2=O)c1` showed a Ki ([1]; read-out: Ki) of 143 µM.
Compound `CS(=O)(=O)Nc1cccc(C(=O)Nc2c(O)c3ccc(O)cc3oc2=O)c1` has a Ki ([1]; read-out: Ki) of 130 µM.
In the case of `CC(C)Oc1cccc(C(=O)Nc2c(O)c3ccc(O)cc3oc2=O)c1`, the Ki ([1]; read-out: Ki) is reported as 103 µM.
Compound `CC(C)CCc1cccc(C(=O)Nc2c(O)c3ccc(NS(=O)(=O)Cc4ccccc4)cc3oc2=O)c1` has an IC50 ([1]; read-out: IC50) of 73.1 µM and a Ki ([1]; read-out: Ki) of 15 µM.
Work on `O=C(Nc1c(O)c2ccc(O)cc2oc1=O)c1cccc(CCC2CC2)c1` yielded a Ki ([1]; read-out: Ki) of 13 µM.
With `CCCS(=O)(=O)Nc1cccc(C(=O)Nc2c(O)c3ccc(O)cc3oc2=O)c1` the Ki ([1]; read-out: Ki) was 144 µM.
For `CCCCSc1cccc(C(=O)Nc2c(O)c3ccc(O)cc3oc2=O)c1`, the Ki ([1]; read-out: Ki) was 18 µM.
In the case of `CC(C)CCc1cccc(C(=O)Nc2c(O)c3ccc(NC(=O)CCCC(=O)O)cc3oc2=O)c1`, the IC50 ([1]; read-out: IC50) is reported as 229 µM and the Ki ([1]; read-out: Ki) is reported as 46.9 µM.
In the case of `Cc1ccc(S(=O)(=O)Nc2ccc3c(O)c(NC(=O)c4cccc(CCC(C)C)c4)c(=O)oc3c2)cc1`, the IC50 ([1]; read-out: IC50) is reported as 59.9 µM and the Ki ([1]; read-out: Ki) is reported as 12.3 µM.
For `CO[C@@H]1[C@@H](OC(N)=O)[C@@H](O)[C@H](Oc2ccc3c(O)c(NC(=O)c4ccc(O)c(CC=C(C)C)c4)c(=O)oc3c2C)OC1(C)C`, the Activity [5] was “inactive”, the Activity [6] was “inactive” and the Activity [7] was “inactive”. The Activity [8] was “Active” and the Activity [9] was “inactive”.
`CC(C)Cc1cccc(C(=O)Nc2c(O)c3ccc(O)cc3oc2=O)c1` gave a Ki ([1]; read-out: Ki) of 20 µM.
With `Cc1ccccc1S(=O)(=O)Nc1ccc2c(O)c(NC(=O)c3cccc(CCC(C)C)c3)c(=O)oc2c1` the IC50 ([1]; read-out: IC50) was 76 µM and the Ki ([1]; read-out: Ki) was 15.6 µM.
In the case of `COc1cccc(C(=O)Nc2c(O)c3ccc(O)cc3oc2=O)c1`, the Ki [4] is reported as “Not Active” and the Ki [1] is reported as “Not Active”.
`CC(C)CCc1cccc(C(=O)Nc2c(O)c3ccc(-c4ccnn4C)cc3oc2=O)c1` was tested, and the IC50 ([1]; read-out: IC50) was 219 µM and the Ki ([1]; read-out: Ki) was 44.8 µM.
Compound `CC(C)CCc1cccc(C(=O)Nc2c(O)c3ccc(NS(=O)(=O)c4cccc5ccccc45)cc3oc2=O)c1` has an IC50 ([1]; read-out: IC50) of 31.2 µM and a Ki ([1]; read-out: Ki) of 6.4 µM.
`CC(C)CCc1cccc(C(=O)Nc2c(O)c3ccc(-c4cccc(C(=O)O)c4)cc3oc2=O)c1` gave an IC50 ([1]; read-out: IC50) of 35.3 µM and a Ki ([1]; read-out: Ki) of 7.2 µM.
Compound `CCCCc1cccc(C(=O)Nc2c(O)c3ccc(O)cc3oc2=O)c1` has a Ki ([1]; read-out: Ki) of 12 µM.
For `CC[C@H](C)[C@H](NC(=O)OC(C)(C)C)C(=O)Nc1c(O)c2ccc(O)cc2oc1=O`, the IC50 [4] was “Not Active”, the Ki [4] was “Not Active” and the IC50 [1] was “Not Active”. For the same compound, the Ki [1] was “Not Active”.
`CC(C)Sc1cccc(C(=O)Nc2c(O)c3ccc(O)cc3oc2=O)c1` gave a Ki ([1]; read-out: Ki) of 47 µM.
In the case of `CC(C)CCc1ccccc1C(=O)Nc1c(O)c2ccc(O)cc2oc1=O`, the IC50 ([1]; read-out: IC50) is reported as 215 µM and the Ki ([1]; read-out: Ki) is reported as 44 µM.
`CC(C)S(=O)(=O)Nc1cccc(C(=O)Nc2c(O)c3ccc(O)cc3oc2=O)c1` showed a Ki ([1]; read-out: Ki) of 39 µM.
`CC(C)CCc1cc(C(=O)Nc2c(O)c3ccc(O)cc3oc2=O)ccc1F` was tested, and the IC50 ([1]; read-out: IC50) was 107 µM and the Ki ([1]; read-out: Ki) was 21.8 µM.
Work on `CC(=O)Nc1ccc2c(O)c(NC(=O)c3cccc(CCC(C)C)c3)c(=O)oc2c1` yielded an IC50 ([1]; read-out: IC50) of 120 µM and a Ki ([1]; read-out: Ki) of 24.6 µM.
With `O=C(Nc1c(O)c2ccc(O)cc2oc1=O)c1cccc(SCC2CC2)c1` the Ki ([1]; read-out: Ki) was 13 µM.
Compound `CC(C)CCc1cccc(C(=O)Nc2c(O)c3ccc(-c4ccc(C(=O)O)cc4)cc3oc2=O)c1` has an IC50 ([1]; read-out: IC50) of 92.1 µM and a Ki ([1]; read-out: Ki) of 18.9 µM.
`O=C(Nc1c(O)c2ccc(O)cc2oc1=O)c1cccc(Oc2ccccc2)c1` was tested, and the Ki ([1]; read-out: Ki) was 44 µM.
